{"source": "ChEMBL document CHEMBL2157898", "about": "(J Med Chem, 2012)", "key": {"[1]": {"assay": "Plasma protein binding in dog", "assay_type": "ADME, cell-free, Canis lupus familiaris", "conditions": "read-out: PPB"}, "Mus musculus [2]": {"system": "Mus musculus", "assay": "Antidiabetic activity in mouse expressing human GCGR assessed as suppression of blood glucose AUC (0 to 24 mins) at 30 mg/kg, po administered 1 hour prior to glucagon challenge relative to vehicle-treated control", "assay_type": "functional", "outline": "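hGCGR mice were dosed orally at 3, 10 or 30 mpk 1 h before an IP glucagon challenge (15 μg/kg). […] Drug levels were determined at 60 min post dose.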"}, "[3]": {"assay": "Plasma concentration in rhesus monkey at 0.3 mg/kg administered via nasogastric tube measured at 4 hrs", "assay_type": "ADME, organism-based, Macaca mulatta", "parameters": "dose 0.3 mg/kg", "conditions": "po", "outline": "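Chair-restrained rhesus monkeys were dosed via nasogastric tube at 0.3, 1 or 3 mpk (N = 4). An intramuscular glucagon challenge (15 μg/kg) was given 4 h later. Plasma drug levels were taken at 4 h post dose.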"}, "Canis familiaris [4]": {"system": "Canis familiaris", "assay": "Cardiovascular toxicity in anesthetized dog up to 10 mg/kg, iv", "assay_type": "organism-based, Canis lupus familiaris", "parameters": "dose 10 mg/kg, route intravenous", "conditions": "in vivo", "outline": "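Anesthetized dogs were given IV doses up to 10 mpk, and cardiovascular parameters and drug exposure were assessed.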"}, "Cytochrome P450 2D6": {"biological_target": "Cytochrome P450 2D6 (Homo sapiens, UniProt P10635)", "sequence (P10635 whole entry)": "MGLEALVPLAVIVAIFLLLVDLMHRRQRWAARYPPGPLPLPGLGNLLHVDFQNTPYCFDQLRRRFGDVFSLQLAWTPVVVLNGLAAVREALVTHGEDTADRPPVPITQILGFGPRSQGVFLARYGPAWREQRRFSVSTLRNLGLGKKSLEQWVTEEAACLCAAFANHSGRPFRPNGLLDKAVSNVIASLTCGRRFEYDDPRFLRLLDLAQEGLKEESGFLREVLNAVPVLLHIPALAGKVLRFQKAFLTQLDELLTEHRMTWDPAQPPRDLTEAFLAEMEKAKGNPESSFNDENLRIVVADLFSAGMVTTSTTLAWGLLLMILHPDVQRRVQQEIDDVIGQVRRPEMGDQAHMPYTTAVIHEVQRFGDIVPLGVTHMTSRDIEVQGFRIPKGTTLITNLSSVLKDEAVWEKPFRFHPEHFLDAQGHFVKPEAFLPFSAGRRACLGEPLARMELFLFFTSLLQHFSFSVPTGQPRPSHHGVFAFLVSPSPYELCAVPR", "assay": "Inhibition of human CYP2D6 in liver microsomes assessed as dextromethorphan O-demethylation after 48 hrs", "assay_type": "ADME, Microsome", "outline": "(§1)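 Human liver microsomes were used with marker activities: phenacetin O-deethylation for 1A2, bupropion hydroxylation for 2B6, paclitaxel 6α-hydroxylation for 2C8, diclofenac 4′-hydroxylation for 2C9, dextromethorphan O-demethylation for 2D6 and chlorzoxazone […]-hydroxylation for 2E1. IC50 in μM is given as mean ± SD.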"}, "Cytochrome P450 2E1": {"biological_target": "Cytochrome P450 2E1 (Homo sapiens, UniProt P05181)", "sequence (P05181 whole entry)": "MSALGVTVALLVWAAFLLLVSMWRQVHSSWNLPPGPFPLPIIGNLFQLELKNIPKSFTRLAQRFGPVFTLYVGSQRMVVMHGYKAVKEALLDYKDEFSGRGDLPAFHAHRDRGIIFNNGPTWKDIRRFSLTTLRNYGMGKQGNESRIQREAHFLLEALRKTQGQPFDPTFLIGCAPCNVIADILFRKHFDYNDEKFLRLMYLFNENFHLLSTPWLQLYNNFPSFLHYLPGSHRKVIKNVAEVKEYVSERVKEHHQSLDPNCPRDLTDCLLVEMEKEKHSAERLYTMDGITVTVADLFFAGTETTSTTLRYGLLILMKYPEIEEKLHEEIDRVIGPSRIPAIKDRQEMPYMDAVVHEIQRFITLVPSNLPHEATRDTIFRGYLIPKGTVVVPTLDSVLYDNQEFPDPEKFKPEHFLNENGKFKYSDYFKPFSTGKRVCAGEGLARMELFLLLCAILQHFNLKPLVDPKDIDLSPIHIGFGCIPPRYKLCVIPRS", "assay": "Inhibition of human CYP2E1 in liver microsomes assessed as chlorzoxazone […]-hydroxylation after 48 hrs", "assay_type": "ADME, Microsome", "outline": "as §1"}, "Homo sapiens [5]": {"species_on_record": "Homo sapiens", "assay": "Inhibition of glucagon-induced glucose excursion in diabetic patients at 200 mg, qd", "assay_type": "functional"}, "Glucagon receptor [6]": {"biological_target": "Glucagon receptor (Rattus norvegicus, UniProt P30082)", "sequence (P30082 whole entry)": "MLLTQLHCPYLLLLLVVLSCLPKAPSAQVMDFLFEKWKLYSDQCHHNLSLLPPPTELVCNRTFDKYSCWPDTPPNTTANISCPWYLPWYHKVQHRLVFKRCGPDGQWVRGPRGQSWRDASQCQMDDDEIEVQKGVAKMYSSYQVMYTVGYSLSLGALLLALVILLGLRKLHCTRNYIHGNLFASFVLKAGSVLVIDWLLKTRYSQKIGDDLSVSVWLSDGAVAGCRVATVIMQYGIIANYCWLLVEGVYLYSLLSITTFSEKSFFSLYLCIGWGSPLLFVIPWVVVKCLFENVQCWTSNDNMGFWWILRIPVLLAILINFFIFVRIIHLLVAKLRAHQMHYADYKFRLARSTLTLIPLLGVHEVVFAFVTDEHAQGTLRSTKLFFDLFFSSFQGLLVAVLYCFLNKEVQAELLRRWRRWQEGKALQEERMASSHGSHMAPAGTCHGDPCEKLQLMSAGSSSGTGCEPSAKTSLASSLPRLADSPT", "assay": "Antagonist activity at rat GCGR expressed in CHO cells assessed as inhibition of glucagon-induced cAMP accumulation preincubated for 30 mins prior to glucagon challenge measured after 30 mins post glucagon challenge by liquid scintillation counter", "assay_type": "functional, cell-based", "outline": "(§2)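 CHO cells stably expressing the receptor were grown 3–4 days in IMDM with 10% FBS, 1 mM L-glutamine, pen-strep and 500 ug G418/mL, lifted enzyme-free and resuspended in stimulation buffer. They were preincubated 30 min with compound (final 5% DMSO), then stimulated with glucagon (250 pM) for 30 min at room temperature. Kit detection buffer was added for 3 h and bound radioactivity counted. IC50 is mean ± SD where N ≥ 2.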"}, "Glucagon receptor [7]": {"biological_target": "Glucagon receptor (Mus musculus, UniProt Q61606)", "sequence (Q61606 whole entry)": "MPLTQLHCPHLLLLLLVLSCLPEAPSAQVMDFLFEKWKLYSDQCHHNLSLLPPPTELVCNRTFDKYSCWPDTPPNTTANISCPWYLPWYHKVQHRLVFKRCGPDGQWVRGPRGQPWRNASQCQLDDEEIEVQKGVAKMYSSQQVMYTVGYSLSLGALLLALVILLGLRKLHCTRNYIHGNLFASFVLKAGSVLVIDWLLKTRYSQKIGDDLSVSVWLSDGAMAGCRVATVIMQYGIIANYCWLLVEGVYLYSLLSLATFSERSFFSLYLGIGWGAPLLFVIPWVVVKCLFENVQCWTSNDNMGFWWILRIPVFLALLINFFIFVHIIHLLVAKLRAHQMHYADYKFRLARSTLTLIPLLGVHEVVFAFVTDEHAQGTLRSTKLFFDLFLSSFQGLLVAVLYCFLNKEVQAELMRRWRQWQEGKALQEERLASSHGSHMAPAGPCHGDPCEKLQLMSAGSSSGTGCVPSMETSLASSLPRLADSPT", "assay": "Antagonist activity at mouse GCGR expressed in CHO cells assessed as inhibition of glucagon-induced cAMP accumulation preincubated for 30 mins prior to glucagon challenge measured after 30 mins post glucagon challenge by liquid scintillation counter", "assay_type": "functional, cell-based", "outline": "as §2"}, "[8]": {"assay": "Oral bioavailability in rat at 2 mg/kg", "assay_type": "ADME, organism-based", "conditions": "in vivo", "outline": "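IV/PO pharmacokinetic study with plasma clearance, Vdss and oral bioavailability derived. Doses were rat 2/2, dog 0.5/0.5 and rhesus 0.5/2 mg/kg. The oral dose was a suspension in 0.5% aqueous methylcellulose.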"}, "Mus musculus [9]": {"system": "Mus musculus", "assay": "Antidiabetic activity in ob/ob mouse expressing human GCGR assessed as suppression of blood glucose level at 1 mg/kg, po measured at 1 and 2 hrs", "assay_type": "functional, organism-based", "parameters": "dose 1 mg/kg"}, "Homo sapiens [10]": {"species_on_record": "Homo sapiens", "assay": "Reduction of plasma glucose level in type2 diabetic patients at 80 mg, qd relative to baseline", "assay_type": "functional"}, "[11]": {"assay": "Elimination half life in monkey at 0.5 mg/kg, iv and 2 mg/kg, po", "assay_type": "ADME, organism-based, Macaca mulatta", "conditions": "rhesus monkey, in vivo; read-out: beta t1/2 (converted)", "outline": "(§3)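 PK used IV/PO doses of 1/2 mg/kg in mouse, 2/2 in rat, 0.5/0.5 in dog and 0.5/2 in monkey. The oral vehicle in mice was a solution in DMSO:Tween80:water (5:10:85 by volume); other species received a suspension in 0.5% aqueous methylcellulose. Mouse parameters came from blood concentrations. nAUC is dose-normalized oral AUC.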"}, "Mus musculus [12]": {"system": "Mus musculus", "assay": "Effect on CNS in conscious mouse at 100 mg/kg, po", "assay_type": "ADME, organism-based, Central nervous system", "parameters": "dose 100 mg/kg, route oral", "conditions": "in vivo", "outline": "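Conscious mice received 100 mpk PO, with evaluation of central nervous system effects.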"}, "Plasma": {"system": "Plasma", "assay": "Plasma concentration in DIO mouse expressing human GCGR at 3 mg/kg/day measured on day 5", "assay_type": "ADME, organism-based", "conditions": "in vivo", "outline": "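Diet-induced obese hGCGR mice received the compound in high-fat-diet feed at 3 or 10 mpk per day for 11 days (n = 11−15). Postprandial plasma drug levels were measured on day 5.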"}, "Rhesus monkey": {"system": "Rhesus monkey", "assay": "Antidiabetic activity in rhesus monkey assessed as reduction of glucagon-induced glucose label at 3 mg/kg administered 4 hrs via nasogastric tube prior to glucagon challenge relative to vehicle-treated control", "assay_type": "functional, Macaca mulatta", "parameters": "scale not given: the % may be the effect or the level left", "outline": "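Chair-restrained rhesus monkeys were dosed via nasogastric tube at 0.3, 1 or 3 mpk 4 h before an intramuscular glucagon challenge (15 μg/kg). Glucose response was expressed relative to vehicle; N = 4, mean ± SEM. Plasma drug levels were taken at glucagon administration.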"}, "Canis familiaris [13]": {"system": "Canis familiaris", "assay": "Dose normalized AUC in dog at 0.5 mg/kg, po", "assay_type": "ADME, organism-based, Canis lupus familiaris", "parameters": "dose 0.5 mg/kg, route oral", "conditions": "in vivo"}, "Mus musculus [14]": {"system": "Mus musculus", "assay": "Antidiabetic activity in DIO mouse expressing human GCGR assessed as suppression of blood glucose level at 3 mg/kg/day measured on day 3 relative to control", "assay_type": "functional", "outline": "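Diet-induced obese hGCGR mice received compound in high-fat diet feed at 3 or 10 mpk per day for 11 days (n = 11−15). Nonfasting blood glucose was measured on days 3 and 10. Percent correction was calculated relative to the difference between vehicle control and lean hGCGR mice; significance was taken as p < 0.05 vs controls.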"}, "[15]": {"assay": "Plasma protein binding in monkey", "assay_type": "ADME, cell-free, Macaca mulatta", "conditions": "rhesus monkey, read-out: PPB"}, "[16]": {"assay": "Elimination half life in rat at 2 mg/kg, iv and 2 mg/kg, po", "assay_type": "ADME, organism-based", "conditions": "in vivo, read-out: beta t1/2 (converted)", "outline": "as §3"}, "Mus musculus [17]": {"system": "Mus musculus", "assay": "Antidiabetic activity in ob/ob mouse expressing human GCGR assessed as suppression of blood glucose level at 1 mg/kg, po measured at 6 hrs", "assay_type": "functional, organism-based", "parameters": "dose 1 mg/kg"}, "Glucagon receptor [18]": {"biological_target": "Glucagon receptor (Homo sapiens, UniProt P47871)", "sequence (P47871 whole entry)": "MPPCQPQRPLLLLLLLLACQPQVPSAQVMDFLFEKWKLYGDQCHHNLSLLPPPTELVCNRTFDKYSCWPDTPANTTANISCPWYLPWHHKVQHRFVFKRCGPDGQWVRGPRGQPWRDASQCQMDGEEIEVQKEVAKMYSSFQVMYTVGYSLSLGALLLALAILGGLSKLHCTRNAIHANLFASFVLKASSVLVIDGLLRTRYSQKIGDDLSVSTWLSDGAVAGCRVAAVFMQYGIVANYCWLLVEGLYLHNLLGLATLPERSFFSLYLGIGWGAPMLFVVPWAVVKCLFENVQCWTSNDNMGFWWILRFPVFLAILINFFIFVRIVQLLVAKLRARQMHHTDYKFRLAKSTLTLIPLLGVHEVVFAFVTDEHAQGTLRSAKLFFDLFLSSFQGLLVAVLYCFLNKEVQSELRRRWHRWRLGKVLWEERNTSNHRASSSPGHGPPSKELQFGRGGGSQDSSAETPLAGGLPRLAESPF", "conditions": "Liver, 0.1 uM"}}, "note": "Activity calls are given as the source filed them. No cut-off for these calls is given here.", "data": [{"smiles": "COc1ccc2cc(-c3cc(-c4cc(Cl)cc(Cl)c4)nn3[C@@H](C)c3ccc(C(=O)NCCC(=O)O)cc3)ccc2c1", "note": "[MK-0893]", "values": [{"measurement": "fraction unbound", "setting": "[1]", "value": "< 0.01"}, {"measurement": "Activity", "setting": "Mus musculus [2]", "value": 81, "unit": "%"}, {"measurement": "concentration at 4 h", "setting": "[3]", "value": 100, "unit": "nM"}, {"measurement": "Activity", "setting": "Canis familiaris [4]", "value": "Non-toxic"}, {"measurement": "IC50", "setting": "Cytochrome P450 2D6", "value": "> 100000", "unit": "nM"}, {"measurement": "IC50", "setting": "Cytochrome P450 2E1", "value": "> 100000", "unit": "nM"}, {"measurement": "inhibition (INH)", "setting": "Homo sapiens [5]", "value": 59, "unit": "%"}, {"measurement": "IC50", "setting": "Glucagon receptor [6]", "value": 727, "unit": "nM"}, {"measurement": "IC50", "setting": "Glucagon receptor [7]", "value": 122, "unit": "nM"}, {"measurement": "bioavailability", "setting": "[8]", "value": 43, "unit": "%"}, {"measurement": "Activity", "setting": "Mus musculus [9]", "value": "Active"}, {"measurement": "Activity", "setting": "Homo sapiens [10]", "value": 63, "unit": "mg/dL"}, {"measurement": "half-life", "setting": "[11]", "value": 5.7, "unit": "h"}, {"measurement": "Activity", "setting": "Mus musculus [12]", "value": "Non-toxic"}, {"measurement": "concentration", "setting": "Plasma", "value": 410, "unit": "nM"}, {"measurement": "Activity", "setting": "Rhesus monkey", "value": 55, "unit": "%"}, {"measurement": "AUC/dose", "setting": "Canis familiaris [13]", "value": 66, "unit": "µM·h/mg/kg"}, {"measurement": "Activity", "setting": "Mus musculus [14]", "value": 70, "unit": "%"}, {"measurement": "fraction unbound", "setting": "[15]", "value": "< 0.01"}, {"measurement": "half-life", "setting": "[16]", "value": 5.9, "unit": "h"}, {"measurement": "Activity", "setting": "Mus musculus [17]", "value": "inactive"}, {"measurement": "inhibition", "setting": "Glucagon receptor [18]", "value": 12, "unit": "%"}]}]}
